Experimental data: PubChem BioAssay AID624107 (Broad Institute, 2012)
Active and inactive are the calls of the source.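 How the source made its calls: active means fitted absorbance curve falls past 35% inhibition at a dose no higher than twice the top tested dose; inconclusive means flat fit at 30 to 70% inhibition, or poor fit; inactive means the rest.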

Tested on: not listed separately
Assay: P. aeruginosa PAK growth delay with EDDHA – PAK strain, absorbance 405 nm, dry powder, dose response (AID 624107)
Settings: P. aeruginosa PAK + EDDHA, pyoverdine absorbance 405 nm, 28 h; at 100 µM (top of the series)
Summary of the method: (§1)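 Assay system: Pseudomonas aeruginosa PAK wild-type strain, whole bacterial cells. Medium: succinate M9 medium at pH 7.0 with 2 µM EDDHA. Also added: iron chelator EDDHA at 2 µM in the medium. Doses: compound dose series from 100 µM down to 15 nM final. Incubation: compound exposure of 28 h at 30 °C, humidified.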
For `N#CC(c1ccc(F)cc1)c1cccc(Cl)n1` (stereo unspecified), the activity change, negative = inhibition was -39.4% (inactive). With `COCCOCCC(C#N)c1ccc(Cl)cc1` (stereo unspecified) the activity change, negative = inhibition was 6.79% (inactive). For `CCCCC(c1ccc(Cl)cc1)c1nn[nH]n1` (stereo unspecified), the activity change, negative = inhibition was -16.3% (inactive). For `Clc1ccc(C(c2cccc(Cl)n2)c2nn[nH]n2)cc1` (stereo unspecified), the activity change, negative = inhibition was 14.5% (inactive). For `CCCCC(C#N)c1ccccn1` (stereo unspecified), the activity change, negative = inhibition was 3.52% (inactive). In the case of `COCCNC(C#N)c1ccc(Cl)cc1` (stereo unspecified), the activity change, negative = inhibition is reported as -17.9% (inactive). For `N#CC(c1ccc(C(F)(F)F)c(Cl)n1)c1ccccc1OC(F)(F)F` (stereo unspecified), the activity change, negative = inhibition was -22.7% (inactive). With `COCCC(C#N)c1ccc(Cl)cc1` (stereo unspecified) the activity change, negative = inhibition was -7.69% (inactive). In the case of `CCCCC(C#N)c1ccc(Cl)cc1` (stereo unspecified), the activity change, negative = inhibition is reported as -14% (inactive).

Tested on: P. aeruginosa PAK + EDDHA, pyoverdine absorbance 405 nm, 28 h
Assay: as above
Settings: not given
Summary of the method: as §1
Compound `N#CC(c1ccc(Cl)cc1)c1ncccc1Cl` (stereo unspecified) has an AC35 of 22 µM. In the case of `N#CC(c1ccc(Cl)cc1)c1cccc(C(F)(F)F)n1` (stereo unspecified), the AC35 is reported as 3.67 µM. Compound `N#CC(c1ccc(Cl)cc1)c1cccc(Cl)n1` (stereo unspecified) has an AC35 of 11.8 µM. With `CN(C)CCCC(C#N)c1ccc(Cl)cc1` (stereo unspecified) the AC35 was > 100 µM (inactive). `N#CC(c1ccc(F)cc1)c1cccc(C(F)(F)F)n1` (stereo unspecified) gave an AC35 of 9.8 µM. With `N#CC(c1cccc(Cl)n1)c1ccc(Cl)cc1F` (stereo unspecified) the AC35 was 5.28 µM. Compound `N#CC(c1cccc(C(F)(F)F)n1)c1ccc(Cl)cc1F` (stereo unspecified) has an AC35 of 5.42 µM.
